Experimental data from ChEMBL document CHEMBL1140286, “Synthesis, in vitro characterization, and radiolabeling of N,N-dimethyl-2-(2'-amino-4'-substituted-phenylthio)benzylamines: potential candidates as selective serotonin transporter radioligands” (J Med Chem, 2005).

Tests used:
Type in all cases: cell-based
[1] = target: Sodium-dependent dopamine transporter (Homo sapiens, UniProt Q01959); experiment: In vitro inhibition of [3H]WIN-35428 binding to human dopamine transporter expressed in canine kidney cells
Sequence of Sodium-dependent dopamine transporter (Q01959 whole entry): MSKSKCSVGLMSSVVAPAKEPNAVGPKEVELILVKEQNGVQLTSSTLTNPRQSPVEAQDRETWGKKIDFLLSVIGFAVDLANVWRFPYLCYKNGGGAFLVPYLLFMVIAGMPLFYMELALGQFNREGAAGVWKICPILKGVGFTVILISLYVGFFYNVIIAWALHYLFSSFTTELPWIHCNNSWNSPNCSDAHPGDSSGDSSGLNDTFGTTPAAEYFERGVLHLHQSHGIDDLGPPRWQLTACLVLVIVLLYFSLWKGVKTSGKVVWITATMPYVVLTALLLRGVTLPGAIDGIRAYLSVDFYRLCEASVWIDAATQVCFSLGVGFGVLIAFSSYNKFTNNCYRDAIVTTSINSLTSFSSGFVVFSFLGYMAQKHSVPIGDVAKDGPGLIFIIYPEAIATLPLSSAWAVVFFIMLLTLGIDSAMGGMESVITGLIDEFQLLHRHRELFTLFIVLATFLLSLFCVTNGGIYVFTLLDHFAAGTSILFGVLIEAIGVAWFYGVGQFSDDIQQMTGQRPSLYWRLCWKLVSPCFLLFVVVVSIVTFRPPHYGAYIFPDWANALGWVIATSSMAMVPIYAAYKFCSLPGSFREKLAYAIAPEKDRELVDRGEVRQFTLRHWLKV
How it was run: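 Membranes from MDCK cells stably expressing hDAT, grown to confluency in DMEM with 10% FBS and Geneticin, harvested in PBS/0.53 mM EDTA, homogenized, pelleted at 43 000g. Membranes (30-70 µg protein) incubated 1 h at room temperature in 42 mM sodium phosphate, 320 mM sucrose, pH 7.4, with 2.0 nM [3H]WIN 35,428; competitor 10^-13 to 10^-5 M, 12 concentrations, triplicate; GF/B filtration; Ki.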

[2] = target: Sodium-dependent noradrenaline transporter (Homo sapiens, UniProt P23975); experiment: In vitro inhibition of [3H]nisoxetine binding to norepinephrine transporter expressed in human kidney cells
Sequence of Sodium-dependent noradrenaline transporter (P23975 whole entry): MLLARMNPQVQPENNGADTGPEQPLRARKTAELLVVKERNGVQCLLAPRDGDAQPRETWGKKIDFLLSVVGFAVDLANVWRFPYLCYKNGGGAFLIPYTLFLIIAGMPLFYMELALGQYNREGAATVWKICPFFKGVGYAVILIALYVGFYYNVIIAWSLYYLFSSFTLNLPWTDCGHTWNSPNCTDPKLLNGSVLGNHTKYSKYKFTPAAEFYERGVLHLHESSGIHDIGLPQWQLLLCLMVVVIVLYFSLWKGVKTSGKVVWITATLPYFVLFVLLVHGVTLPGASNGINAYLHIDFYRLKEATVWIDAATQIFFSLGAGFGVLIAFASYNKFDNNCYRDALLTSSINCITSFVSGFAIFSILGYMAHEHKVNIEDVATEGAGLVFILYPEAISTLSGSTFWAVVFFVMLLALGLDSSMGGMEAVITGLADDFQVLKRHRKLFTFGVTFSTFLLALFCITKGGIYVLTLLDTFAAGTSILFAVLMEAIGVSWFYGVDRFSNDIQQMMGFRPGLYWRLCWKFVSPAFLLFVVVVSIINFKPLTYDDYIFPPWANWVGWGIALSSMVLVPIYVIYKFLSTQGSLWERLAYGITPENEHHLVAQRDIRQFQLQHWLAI
How it was run: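 HEK-293 membranes stably expressing hNET (30-70 µg protein) incubated 4 h at 4 °C with [3H]nisoxetine in 53 mM Tris, 320 mM NaCl, 5.3 mM KCl, pH 7.4. Competitor dissolved in 1:1 ethanol/5 mM HCl, 12 concentrations from 10^-13 to 10^-5 M, triplicate. Cold-buffer termination, vacuum filtration on GF/B; Ki calculated from competition curves.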

[3] = target: Sodium-dependent serotonin transporter (Homo sapiens, UniProt P31645); experiment: In vitro inhibition of [3H]citalopram binding to human serotonin transporter expressed in human HEK293 cells
Sequence of Sodium-dependent serotonin transporter (P31645 whole entry): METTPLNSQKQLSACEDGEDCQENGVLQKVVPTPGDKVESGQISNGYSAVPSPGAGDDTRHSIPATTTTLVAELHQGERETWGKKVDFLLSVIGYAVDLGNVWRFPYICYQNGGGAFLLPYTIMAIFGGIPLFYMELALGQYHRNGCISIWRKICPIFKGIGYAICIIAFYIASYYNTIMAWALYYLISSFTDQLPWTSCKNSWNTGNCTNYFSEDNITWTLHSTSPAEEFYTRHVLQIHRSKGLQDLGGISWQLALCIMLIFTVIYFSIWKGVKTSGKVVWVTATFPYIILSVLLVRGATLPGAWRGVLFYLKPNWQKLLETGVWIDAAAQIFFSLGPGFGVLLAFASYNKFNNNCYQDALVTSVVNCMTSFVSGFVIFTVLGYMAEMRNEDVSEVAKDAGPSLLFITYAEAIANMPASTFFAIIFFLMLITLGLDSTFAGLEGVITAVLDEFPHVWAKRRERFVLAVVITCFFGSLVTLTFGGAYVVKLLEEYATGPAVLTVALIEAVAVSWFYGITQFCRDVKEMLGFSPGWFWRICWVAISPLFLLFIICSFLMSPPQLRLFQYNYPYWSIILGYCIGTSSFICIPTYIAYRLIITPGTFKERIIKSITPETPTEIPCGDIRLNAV
How it was run: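 Membranes from HEK-293 cells stably expressing hSERT, grown in DMEM with 10% FBS and Geneticin. 30-70 µg membrane protein incubated 2 h at room temperature with [3H]citalopram in 53 mM Tris, 126 mM NaCl, 5.3 mM KCl, pH 7.9. Competitor at 12 concentrations, 10^-13 to 10^-5 M, in triplicate. Filtration through PEI-soaked GF/B filters; Ki from competition curves, at least two separate assays.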

In the case of CN(C)Cc1ccccc1Sc1ccc(CCO)cc1N, the Ki [1] is reported as > 1000 nM, the Ki [2] is reported as 194 nM and the Ki [3] is reported as 50.6 nM.
CN(C)Cc1ccccc1Sc1ccc(CCF)cc1N was tested, and the Ki [1] was > 5000 nM, the Ki [2] was > 5000 nM and the Ki [3] was 8.5 nM.
CCc1ccc(Sc2ccccc2CN(C)C)c(N)c1 was tested, and the Ki [1] was > 2000 nM, the Ki [2] was 370 nM and the Ki [3] was 0.49 nM.
In the case of CCc1ccc(Sc2ccccc2CNC)c(N)c1, the Ki [1] is reported as > 1000 nM, the Ki [2] is reported as 445 nM and the Ki [3] is reported as 2.04 nM.
Molecule CN(C)Cc1ccccc1Sc1ccccc1N has a Ki [1] of 279 nM, a Ki [2] of 4.95 nM and a Ki [3] of 1.59 nM.
For C=Cc1ccc(Sc2ccccc2CN(C)C)c(N)c1, the Ki [1] was 962 nM, the Ki [2] was 269 nM and the Ki [3] was 1.12 nM.
For CN(C)Cc1ccccc1Sc1ccc(CO)cc1N, the Ki [1] was > 1000 nM, the Ki [2] was 303 nM and the Ki [3] was 0.57 nM.
CNC(=O)c1ccccc1Sc1ccc(C)cc1[N+](=O)[O-] gave a Ki [1] of 698 nM, a Ki [2] of 191 nM and a Ki [3] of 1.94 nM.
Work on CNC(=O)c1ccccc1Sc1ccccc1[N+](=O)[O-] yielded a Ki [1] of 969 nM, a Ki [2] of 37.5 nM and a Ki [3] of 83.4 nM.
For Cc1ccc(Sc2ccccc2CN(C)C)c(N)c1, the Ki [1] was 532 nM, the Ki [2] was 61 nM and the Ki [3] was 0.25 nM.
CN(C)Cc1ccccc1Sc1ccc(I)cc1N was tested, and the Ki [3] was 0.013 nM.
With CNCc1ccccc1Sc1ccc(CO)cc1N the Ki [1] was > 1000 nM, the Ki [2] was 484 nM and the Ki [3] was 15.1 nM.
With CN(C)Cc1ccccc1Sc1ccc(CCCF)cc1N the Ki [1] was > 5000 nM, the Ki [2] was 219 nM and the Ki [3] was 8.55 nM.
For CN(C)Cc1ccccc1Sc1ccc(CCCO)cc1N, the Ki [1] was > 5000 nM, the Ki [2] was 108 nM and the Ki [3] was 92.3 nM.
